Like-named read-outs stand apart in the source and are kept apart here.
Assays:
rats [1] = conditions: ref Hampton Research, 2016, cited from earlier work
rats [2] = conditions: ref Swanson et al., 2005; cited from earlier work
neurons after axotomy = conditions: in vivo; ref Geiger et al., 2002; cited from earlier work
RGC-5 cells = assay type: cell-based; conditions: one hour, DSSA alone 22.3 ± 0.2, mean ± SEM of 3 experiments
[3] = Superoxide detection by EPR with spin trap DEPMPO; assay type: biochemical; conditions: for reducing activity by EPR spectroscopy: converts superoxide adduct of the spin trap to hydroxyl adduct; for effect on EPR spectra of superoxide adduct of DEPMPO: xanthine/xanthine oxidase
How it was run: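 Superoxide is generated from hypoxanthine (200 μM) and xanthine oxidase (0.0025 U/mL) with the spin trap DEPMPO present. A hydroxyl-adduct reference spectrum comes from a Fenton reaction: FeSO4 (100 μM), diethylenetriaminepentaacetic acid (100 μM) and H2O2 (1 mM) with DEPMPO (100 mM). Superoxide- and hydroxyl-DEPMPO adducts are recorded by EPR at room temperature, 9.85 GHz.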

rat [4] = conditions: rat optic nerve transection; ref Almasieh et al., 2011; cited from earlier work
[5] = octanol/water, room temperature
rat [6] = conditions: rat experimental glaucoma; ref Almasieh et al., 2011; cited from earlier work
[7] = test system: RGCs and retinal endothelial cells; conditions: ref Schlieve et al., 2006; cited from earlier work
[8] = Superoxide scavenging, xanthine/xanthine oxidase with hydroethidine fluorescence; assay type: biochemical; conditions: 1, 10, 100 μM, compared to PEG-SOD control
[9] = Cell-free disulfide reduction of DTNB; assay type: biochemical; conditions: for reduction of disulfides in cell-free assays: non-deprotected (borane-complexed) forms
[10] = Accelerated stability of solid compound by HPLC; assay type: physicochemical
[11] = over 72 hours, HPLC
[12] = test system: CNS neurons in mixed retinal culture; conditions: ref Geiger et al., 2002; cited from earlier work

Molecule	reducing activity by EPR spectroscopy [3]	effect on EPR spectra of superoxide adduct of DEPMPO [3]	neuroprotection in vivo (rat [4])	neuroprotection in vivo (rat [6])	superoxide scavenging (2-hydroxyethidium fluorescence) [8]	reduction of disulfides in cell-free assays [9]	peak area, % of control ([10]; 40°C, 37 days) [%]	peak area, % of control ([10]; 40°C, 125 days) [%]	peak area, % of control ([10]; 60°C, 37 days) [%]	peak area, % of control ([10]; 60°C, 125 days) [%]	mean cell fluorescence intensity (DSSA-1) (RGC-5 cells; 10 μM)	other results
O=C(O)CCP(CCC(=O)O)CCC(=O)O [TCEP, tris(2-carboxyethyl)phosphine]												LD50 (rats [1]; i.p injection): greater than 1024 mg/kg; LD50 (rats [1]; rats dosed orally): 3500 mg/kg; neuronal death after optic nerve crush (rats [2]): prevents neuronal death; neuronal death after axotomy (neurons after axotomy): prevents neuronal death; mean cell fluorescence intensity (DSSA-1) (RGC-5 cells; 1 mM): 25.6 ± 0.2
COC(=O)CCP(c1ccccc1)c1ccccc1 [P2, (3-propionic acid methyl ester)diphenylphosphine]	strong reducing activity	did not diminish the spectra of superoxide										
[BH3-][P+](CCC(=O)OC)(c1ccccc1)c1ccccc1 [PB2, (3-propionic acid methyl ester) diphenylphosphine-borane complex]			neuroprotective	neuroprotective	did not appreciably scavenge superoxide	did not reduce disulfides	100	86	100	14	36.6 ± 0.2	log Poct/wat [5]: 1.1; no toxicity up to (concentration) [7]: 100 µM; reducing capability towards DTNB ([9]; borane removed with DABCO, pH 7, compared with DTT and TCEP): reduced disulfides more effectively than DTT or TCEP; calculated half-life ([10]; 20°C, extrapolation using the Arrhenius equation): 18 years; solubility in water [11]: 3.7 µM
bis(3-propionic acid methyl ester) phenylphosphine-borane complex [PB1]			neuroprotective	neuroprotective	did not appreciably scavenge superoxide	did not reduce disulfides	80	58	72	12	26.7 ± 0.3	
COC(=O)CCP(CCC(=O)OC)c1ccccc1 [P1, bis(3-propionic acid methyl ester) phenylphosphine]	strong reducing activity	did not diminish the spectra of superoxide										
O[C@@H](CS)[C@@H](O)CS (racemic) [DTT, dithiothreitol]												in vitro survival of CNS neurons [12]: can increase in vitro survival
